Screens deposited in PubChem BioAssay by several laboratories.
In the library only some 2.4% were active in any assay of this set; here they are far more common.
HNF4A DNA FP – change in binding of human HNF4 alpha to DNA | hit rate 0.3% among 360,000 | P41235 | activity change, % at 10 µM | HNF4a-FITC DNA binding, fluorescence polarization, 1 h; in the data active = activity change above about 30%, passing the limit was not always enough
TPT1 inhibitor – inhibitors of Candida albicans tRNA 2'-phosphotransferase TPT1. AID 1962. recombinant caTPT1, FP RNA substrate dephosphorylation. inhibition, % at 5 µM. hit rate 0.81% among 300,000;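 active = inhibition above the mean of all tested compounds plus 3 SD, set per screening campaign, cut at about 24% in these data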;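 also: plate controls were DMSO alone for no effect and ferristatin control at 100 nM for full effect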
Rpn11 block – Rpn11 (human) deubiquitinase inhibition; human 26S proteasome, Ub4-pepOG fluorescence polarization; 20S core pre-blocked with epoxomicin; inhibition, % at 20 µM; hit rate 0.59% among 360,000;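 active = inhibition at 20 µM, scaled to each plate's controls, above about 33%, limit read from the data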
Rin1-Abl PPI inh – blocks binding of human Rin1 to Abl; TR-FRET Rin1/Abl binding, biochemical; hit rate 0.4% among 360,000; P00519+Q13671; inhibition, % at 7.35 µM; AID 588664; in the data active = inhibition above about 5%, passing the limit was not always enough
Neddylation inh – inhibitors of human cullin neddylation; hit rate 0.58% among 360,000; TR-FRET cullin neddylation, biochemical; P61081+Q13564; inhibition, % at 25 µM; in the data active = inhibition above about 36%
Target sequence (P61081 whole entry, looked up): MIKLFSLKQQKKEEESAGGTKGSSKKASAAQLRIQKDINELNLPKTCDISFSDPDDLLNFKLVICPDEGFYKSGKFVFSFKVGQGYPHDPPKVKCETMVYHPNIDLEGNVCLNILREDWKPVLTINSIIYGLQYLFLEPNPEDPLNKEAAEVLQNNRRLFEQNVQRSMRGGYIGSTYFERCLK
Target sequence (Q13564 whole entry, looked up): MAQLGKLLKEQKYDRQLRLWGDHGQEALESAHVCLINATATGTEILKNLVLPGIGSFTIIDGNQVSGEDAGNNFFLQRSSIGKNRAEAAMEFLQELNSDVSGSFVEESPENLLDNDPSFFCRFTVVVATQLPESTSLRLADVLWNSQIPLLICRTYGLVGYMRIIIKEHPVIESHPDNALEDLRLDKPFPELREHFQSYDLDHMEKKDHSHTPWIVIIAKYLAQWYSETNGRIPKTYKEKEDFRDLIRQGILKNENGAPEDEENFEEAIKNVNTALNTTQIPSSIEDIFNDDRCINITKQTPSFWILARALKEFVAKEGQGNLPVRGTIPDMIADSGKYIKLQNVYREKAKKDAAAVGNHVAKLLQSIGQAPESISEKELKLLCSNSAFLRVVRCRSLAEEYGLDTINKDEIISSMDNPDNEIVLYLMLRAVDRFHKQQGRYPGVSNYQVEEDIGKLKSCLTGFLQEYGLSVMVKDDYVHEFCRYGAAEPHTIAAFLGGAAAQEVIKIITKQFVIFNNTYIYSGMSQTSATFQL
CSN deneddyl inh – inhibitors of human CSN-mediated cullin deneddylation | Q92905 | Purified CSN, SCF-Nedd8-OG deneddylation, fluorescence polarization | inhibition, % at 12.5 µM | hit rate 0.38% among 360,000 | AID 651999;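 active = pattern-corrected inhibition above about 35%, with an unprinted fluorescence ratio check between 0.5 and 1.5, limit read from the data, passing the limit was not always enough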;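 also: 0% = enzyme with substrate and 100% = substrate without enzyme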
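Test system: purified human Csn5 enzyme expressed in HEK293T cells. Amount: 0.24 nM enzyme. Reagent: SCFSkp2-Nedd8OG substrate at 10 nM final. Schedule: 90 min incubation of compound, enzyme and substrate at room temperature. Detection: fluorescence polarization. Read-out: % inhibition of substrate cleavage by Csn5.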
Rpn11 confirm – confirmation of human proteasome Rpn11 inhibitors. shares compounds with Rpn11 block. purified human 26S proteasome, Ub4-pepOG fluorescence polarization; proteasome pretreated with epoxomicin. inhibition, % at 20 µM. hit rate 29% among 1,900. AID 602318
MMP-2 counter – blocks human MMP-2, flagging nonselective RPN11 hits. shares compounds with Rpn11 block. recombinant MMP-2, FRET peptide cleavage fluorescence. inhibition, % at 20 µM. hit rate 4% among 1,900. AID 602330;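 also: human MMP-2 activated beforehand with APMA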
Thrombin FP – counter-screen for RPN11 inhibitors: inhibition of bovine thrombin | shares compounds with Rpn11 block | bovine thrombin cleavage of Ub4-pepOG, fluorescence polarization | inhibition, % at 20 µM | hit rate 13% among 1,900 | AID 602333;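 active = mean inhibition at least 40% at 20 µM, or signal 3 deviations below plate average, so some actives read negative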;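 also: plate controls were thrombin with DMSO for no effect and buffer wells lacking thrombin for full effect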
An asterisk follows results filed as active; i = inactive; . = no result shown. Rule as the data show it, unless noted: active = inhibition above about 40%; inactive = the rest.

SMILES	HNF4A DNA FP	TPT1 inhibitor	Rpn11 block	Rin1-Abl PPI inh	Neddylation inh	CSN deneddyl inh	Rpn11 confirm	MMP-2 counter	Thrombin FP
Cc1cccn2c(=O)c(/C=N/O)c(N3CCOCC3)nc12	8.6	2.4	-3.2	0.1	-2.7	-9.9	.	.	.
COC(=O)c1cc(Br)c(=O)n(CCc2ccc(F)cc2)c1	0.8	0.8	93.0*	-1.6	-24.6	1.8	-16.5	-20.3	-16.4
N#C/C(=C(/O)COC(=O)CSc1ccc2ccccc2c1)c1nc2ccccc2[nH]1	14.8	15.3	43.4*	0.8	-4.8	12.0	30.9	-48.0	24.7
Cc1c(CC(=O)O)c(=O)oc2cc(OCc3ccc(Cl)cc3)ccc12	-2.0	2.7	5.1	-0.9	.	0.9	.	.	.
O=C(C[C@H]1C[C@H](C(=O)N2CCCCC2)[C@@]2(CCc3ccccc3)c3[nH]c4cc(-c5ccco5)ccc4c3CCN2C1=O)NCCC1=CCCCC1	19.6	.	56.5*	-1.7	.	14.3	-6.9	5.7	-11.7
COc1cc(/C=C2/S/C(=N/S(=O)(=O)c3ccccc3)NC2=O)c([N+](=O)[O-])cc1OC	-4.1	-11.6	4.4	-0.1	-26.6	-1.5	.	.	.
O=C(c1ccco1)N1CCN(C(=O)c2cc(-c3ccncc3)nc3ccc(Br)cc23)CC1	20.7	12.6	64.8*	-4.5	-252.1	14.9	-16.3	-2.7	0.1
C=CCNC(=O)/C(C#N)=C/c1c(N(Cc2ccccc2)Cc2ccccc2)nc2ccccn2c1=O	-0.1	0.4	46.1*	-4.4	4.1	1.4	19.1	21.2	11.8
CC(C)Cc1cc(-c2ccco2)c(C#N)c(N)n1	6.0	-4.3	59.7*	-2.4	13.8	19.3	-5.7	-9.3	-6.3
Cc1ccc(C(=O)N/C(=C\c2ccc(-c3cc(Cl)ccc3Cl)o2)C(=O)NCc2cccnc2)cc1	-0.1	7.5	50.9*	-1.2	.	-5.3	4.6	-1.2	-1.6
CC(SCc1ccc(C(=O)O)o1)c1ccc(C(=O)O)o1 (stereo not drawn)	1.7	-1.4	143.2*	3.3	-7.2	0.0	-8.0	-30.4	-8.0
COc1cc(/C=C2\SC(=Nc3ccc(O)cc3)NC2=O)cc(OC)c1O	8.1	16.9	45.1*	0.0	-23.7	11.0	5.5	0.4	7.9
CCCSC1=N/C(=C\C=C\c2ccco2)C(=O)S1	-15.3	17.8	81.1*	2.8	4.2	58.9	4.2	34.1	6.7
Cc1cc(Br)ccc1SCC(=O)OC/C(O)=C(\C#N)c1nc2ccccc2[nH]1	27.5	16.6	46.2*	2.2	-50.4	4.0	18.1	-44.2	0.0
CN(Cc1c(C(=O)N(C)Cc2ccccc2)nc2ccccn12)CC1Cc2ccccc2O1 (stereo not drawn)	-0.9	-5.3	-7.8	1.6	-8.3	-17.5	.	.	.
CCOC(=O)c1cc2c(c(CSc3nc4ccccc4c(=O)n3Cc3ccco3)c1)OCOC2	-10.8	2.5	51.8*	-1.9	-17.4	16.6	12.0	4.1	0.8
CCN(C1CCCCC1)S(=O)(=O)c1ccc(OC)c(C)c1	-3.7	-4.0	-2.0	-0.3	2.7	3.9	.	.	.
COC(=O)c1sccc1-n1cccc1C(=O)N1CCOCC1	-0.7	-2.8	-5.1	-1.1	10.8	4.5	.	.	.
O=C(N/N=C\c1c(O)ccc2ccccc12)c1ccc(O)cc1	1.1	9.4	6.0	2.6	25.5	7.3	.	.	.
CC1(C)CC(=O)C(C(=O)/C=C/c2ccco2)C(=O)C1	-8.1	-0.9	-1.2	0.8	8.0	7.4	.	.	.
COc1cc2c(C#N)c(N3CCN(C)CC3)nc(N)c2c(N)n1	-0.6	-2.6	8.8	-0.6	.	0.0	.	.	.
Cn1cncc1C#Cc1ccc2cc(C3(O)CCCCC3)oc(=O)c2c1	2.8	.	46.7*	7.5	-223.0	36.2*	90.5*	6.3	30.9
COc1ccc(-n2nnnc2C(c2cc3ccccc3o2)N2CCN(C/C=C/c3ccccc3)CC2)cc1 (stereo not drawn)	-3.2	.	3.7	-2.4	-2.9	3.0	.	.	.
Cc1cc(C)nc(SCc2nnc(SCC(=O)Nc3nc(-c4ccccc4)cs3)n2C)n1	-1.4	-2.9	-9.6	-0.2	-1.4	17.4	.	.	.
Cc1ccc(S(=O)(=O)Nc2ccccc2-c2ccccc2)cc1	-3.9	-0.9	33.4*	-1.6	1.6	-4.2	-24.7	13.4	-13.7
SMILES	HNF4A DNA FP	TPT1 inhibitor	Rpn11 block	Rin1-Abl PPI inh	Neddylation inh	CSN deneddyl inh	Rpn11 confirm	MMP-2 counter	Thrombin FP
COc1ccc(C(=O)NC(=S)N2CCCCC2)cc1	0.4	2.8	-2.3	-3.3	0.8	-2.7	.	.	.
Cc1cc(OCc2cc(C(=O)NC(C)c3c(C)nn(C)c3C)no2)cc(C)c1Cl (stereo not drawn)	-0.2	2.1	3.1	-1.2	11.7	-0.3	.	.	.
CC(C)=CCC/C(C)=C/CNC(=O)C[C@H]1C[C@H](C(=O)N2CCOCC2)[C@@]2(CCC3CCCC3)c3[nH]c4cc(-c5ccco5)ccc4c3CCN2C1=O	14.6	.	45.3*	3.9	.	16.6	1.7	15.9	9.1
CC1=C(C(=O)N(C)C)CC(CC(=O)NC2CCCC2)C(=O)N1Cc1ccc(F)cc1 (stereo not drawn)	2.8	.	-7.9	-2.0	4.7	0.5	.	.	.
CCCCCCCC(=O)O	-2.3	.	-3.6	-3.1	-2.1	-6.1	.	.	.
COc1ccc(-c2ccc(/C=C3/C(=N)N4C=CSC4=NC3=O)o2)c([N+](=O)[O-])c1	1.9	15.3	41.4*	-2.9	-18.8	-1.6	2.7	-12.6	13.1
Fc1ccc(NC(=S)N2CCOCC2)cc1Cl	2.0	-3.1	0.1	1.5	11.1	-2.2	.	.	.
COc1ccccc1C(O)P(=O)(OCC(C)C)c1ccc(N(C)C)cc1 (stereo not drawn)	-0.3	1.1	3.5	3.6	20.7	-4.2	.	.	.
O=[N+]([O-])c1ccc(N/N=C/c2cccc(O)c2O)c(S(=O)(=O)N2CCOCC2)c1	-0.8	-1.2	-7.9	0.6	-17.7	-7.3	.	.	.
O=C(Nc1ccc(N2CCCC2)cc1)c1cccc(Cl)c1Cl	5.4	4.1	51.6*	1.1	16.5	0.8	-1.0	-43.8	-2.6
CC1=C(C(=O)N2CCOCC2)CC(CC(=O)NC2CCCC2)C(=O)N1Cc1ccc(F)cc1 (stereo not drawn)	-0.5	.	-3.9	-0.6	2.7	-3.5	.	.	.
O=C(COC(=O)CCc1ccccc1)Nc1ccc(F)cc1Cl	-3.2	-2.7	-2.3	2.1	-2.4	1.9	.	.	.
COc1cc(/C=C2\SC(=Nc3c(C)n(C)n(-c4ccccc4)c3=O)NC2=O)ccc1O	8.9	.	90.0*	0.6	-14.4	21.7	31.5	10.3	12.7
CCCOc1ccc(C(=O)NCC(c2ccco2)N(C)C)cc1 (stereo not drawn)	7.0	-1.9	5.8	-2.4	-4.0	-4.0	.	.	.
